Legend:
[1] = target: T1, Prostaglandin G/H synthase 1 (Ovis aries, UniProt P05979); experiment: Inhibition of ovine COX-1 assessed as decrease in PGH2 production using arachidonic acid as substrate treated with enzyme for 10 mins prior to substrate challenge for 2 mins by enzyme immunoassay
T1 sequence (P05979 whole entry): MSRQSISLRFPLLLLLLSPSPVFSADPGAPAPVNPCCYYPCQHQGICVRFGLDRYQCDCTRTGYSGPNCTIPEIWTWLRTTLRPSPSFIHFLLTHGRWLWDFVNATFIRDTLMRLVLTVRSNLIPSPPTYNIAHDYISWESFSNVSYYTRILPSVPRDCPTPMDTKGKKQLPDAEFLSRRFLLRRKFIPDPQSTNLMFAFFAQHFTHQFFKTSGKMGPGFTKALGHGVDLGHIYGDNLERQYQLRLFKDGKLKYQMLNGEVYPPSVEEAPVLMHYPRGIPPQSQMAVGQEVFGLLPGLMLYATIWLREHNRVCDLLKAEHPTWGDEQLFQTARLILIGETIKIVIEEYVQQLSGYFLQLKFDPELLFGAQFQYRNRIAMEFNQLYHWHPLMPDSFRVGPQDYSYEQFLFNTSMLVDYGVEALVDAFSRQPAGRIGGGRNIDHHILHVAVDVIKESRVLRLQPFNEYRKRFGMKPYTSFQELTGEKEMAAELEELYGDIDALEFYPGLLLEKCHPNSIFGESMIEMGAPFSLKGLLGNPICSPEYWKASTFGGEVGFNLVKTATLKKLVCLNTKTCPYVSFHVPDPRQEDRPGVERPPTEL
Procedure, shortened: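 Ovine COX-1 was mixed with test compound at various concentrations plus heme and held 10 min at 37 °C. Arachidonic acid was then added and the reaction ran another 2 min at 37 °C. PGH₂ was reduced with SnCl₂, and the resulting PGF₂α was quantified by EIA using a broadly specific prostaglandin antibody. Boiled (3 min) enzyme served as background and compound-free samples as control. IC50 taken from at least three experiments.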

RAW264.7 = experiment: Cytotoxicity against mouse RAW264.7 cells assessed as cell viability at >10 uM after 24 hrs by MTT assay in presence of LPS; format: cell-based; details: raw264.7, 24 h
Procedure, shortened: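 RAW 264.7 cells plated at 10⁵ cells/well, exposed to various concentrations of compound in the presence of LPS for 24 h. Viability read by colorimetric MTT assay. At least three independent experiments.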

## NS(=O)(=O)c1ccc(C2=C(c3ccc(Cl)cc3)C(=O)NC2=O)cc1
[1]
  IC50: > 100 µM
RAW264.7
  Activity: Non-toxic

## Cc1ccc(C2=C(c3ccc(S(N)(=O)=O)cc3)C(=O)NC2=O)cc1
[1]
  IC50: > 100 µM
RAW264.7
  Activity: Non-toxic

## Cc1ccc(C2=C(c3ccc(S(N)(=O)=O)cc3)C(=O)N(C)C2=O)cc1
[1]
  IC50: > 1 µM
RAW264.7
  Activity: Non-toxic

## COc1ccc(C2=C(c3ccc(S(N)(=O)=O)cc3)C(=O)N(C)C2=O)cc1
[1]
  IC50: > 1 µM
RAW264.7
  Activity: Non-toxic

## NS(=O)(=O)c1ccc(C2=C(c3ccccc3)C(=O)NC2=O)cc1
[1]
  IC50: 127 µM
RAW264.7
  Activity: Non-toxic

## COc1ccc(C2=C(c3ccc(S(N)(=O)=O)cc3)C(=O)NC2=O)cc1
[1]
  IC50: > 100 µM
RAW264.7
  Activity: Non-toxic

## CN1C(=O)C(c2ccccc2)=C(c2ccc(S(N)(=O)=O)cc2)C1=O
[1]
  IC50: > 1 µM
RAW264.7
  Activity: Non-toxic

## CN1C(=O)C(c2ccc(Cl)cc2)=C(c2ccc(S(N)(=O)=O)cc2)C1=O
[1]
  IC50: > 1 µM
RAW264.7
  Activity: Non-toxic
